Activity data for 9 compounds are collected here from ChEMBL document CHEMBL1649122, “Abc1p is a multidrug efflux transporter that tips the balance in favor of innate azole resistance in Candida krusei” (2009).

The target of experiment [1] is ATP binding cassette transporter Abc1p (Issatchenkia orientalis) (UniProt Q09GQ4). The experiment in a line: Inhibition of Candida krusei ABC1 expressed in Saccharomyces cerevisiae isolate ADdelta at 46 nM. The following applies: Pichia kudriavzevii. The essentials: (§1)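 Agarose disk-diffusion test of S. cerevisiae AD overexpressing C. krusei Abc1p, with the parent AD strain as comparison. Cells were pregrown from YPD overnight into CSM to mid-log at 30°C. They were seeded at OD600 0.008 in CSM with 0.6% agarose, overlaid on CSM agar (pH 7.0). Paper disks carrying set nmol amounts of xenobiotic were applied, and plates were incubated at 30°C for 48 h before reading growth inhibition zones.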

Experiment [2] shares this target. As to the kind of experiment: Inhibition of Candida krusei ABC1 expressed in Saccharomyces cerevisiae isolate ADdelta at 87 nM. The following applies: Pichia kudriavzevii. A digest of the protocol:
as §1

The target is the same in experiment [3]. The experiment in a line: Inhibition of Candida krusei ABC1 expressed in Saccharomyces cerevisiae isolate ADdelta at 131 nM. The following applies: Pichia kudriavzevii. A digest of the protocol: as §1
Experiment [4] shares this target. As to the kind of experiment: Inhibition of Candida krusei ABC1 expressed in Saccharomyces cerevisiae isolate ADdelta at 12 nM. To be noted: Pichia kudriavzevii. A digest of the protocol:
as §1

For experiment [5] the target is unchanged. The experiment in a line: Inhibition of Candida krusei ABC1 expressed in Saccharomyces cerevisiae isolate ADdelta at 4 nM. To be noted: Pichia kudriavzevii.
The target is the same in experiment [6]. As to the kind of experiment: Inhibition of Candida krusei ABC1 expressed in Saccharomyces cerevisiae isolate ADdelta at 0.24 nM. The following applies: Pichia kudriavzevii.
Experiment [7] has the same target. The experiment in a line: Inhibition of Candida krusei ABC1 expressed in Saccharomyces cerevisiae isolate ADdelta at 2.5 uM. The following applies: Pichia kudriavzevii. The essentials: as §1
Experiment [8] deals with Pichia kudriavzevii. As to the kind of experiment: Increase in ERG11 mRNA expression in Candida krusei B2401 after 60 mins by hot-phenol extraction based Northern blotting. Type of experiment: functional, organism-based.
The test system of experiment [9] is Pichia kudriavzevii. As to the kind of experiment: Increase in ABC1 mRNA expression in Candida krusei B2402 after 60 mins by hot-phenol extraction based Northern blotting. Type of experiment: functional, organism-based.
For experiment [10], the target named is ATP binding cassette transporter Abc1p (Issatchenkia orientalis) (UniProt Q09GQ4). The experiment in a line: Inhibition of Candida krusei ABC1 expressed in Saccharomyces cerevisiae isolate ADdelta at 620 nM. The following applies: Pichia kudriavzevii. A digest of the protocol:
as §1

Active and inactive are the calls of the source. The calls are words filed in the database; no cut-off is given here.

Turning to `CN(C/C=C/C#CC(C)(C)C)Cc1cccc2ccccc12`, the outcome in experiment [1] was inactive.
In the case of `C[C@@H]1[C@H](O)[C@@H](C)/C=C/C=C/C=C/C=C/C=C/C=C/C=C/[C@H](O[C@@H]2O[C@H](C)[C@@H](O)[C@H](N)[C@@H]2O)C[C@@H]2O[C@](O)(C[C@@H](O)C[C@@H](O)[C@H](O)CC[C@@H](O)C[C@@H](O)CC(=O)O[C@H]1C)C[C@H](O)[C@H]2C(=O)O`, the outcome in [2] was inactive.
With `COC(=O)c1ccccc1-c1c2ccc(=N)cc-2oc2cc(N)ccc12`, the result in experiment [3] was Active.
Turning to `CC[C@@]1([C@@H]2O[C@@H]([C@H]3O[C@@](O)(CO)[C@H](C)C[C@@H]3C)C[C@@H]2C)CC[C@H]([C@]2(C)CC[C@]3(C[C@H](O)[C@@H](C)[C@@H]([C@@H](C)[C@@H](OC)[C@H](C)C(=O)O)O3)O2)O1`, the outcome in [4] was Active.
On to `O=[N+]([O-])c1cc[n+]([O-])c2ccccc12`, for which the result in [5] was inactive.
Take `C/C1=C/C(=O)O[C@@H]2C[C@@H](CC[C@H](C)/C=C\C=C\CC1)O[C@@](O)([C@@H]1CSC(=O)N1)C2`: the result in experiment [6] was Active.
Take `C[C@H]1c2cccc(O)c2C(=O)C2=C(O)[C@]3(O)C(=O)C(C(N)=O)=C(O)[C@@H](N(C)C)[C@@H]3[C@@H](O)[C@@H]21`: the result in experiment [7] was inactive.
Turning to `CC(C)[C@@H](C)/C=C/[C@@H](C)[C@H]1CC[C@H]2C3=CC=C4C[C@@H](O)CC[C@]4(C)[C@H]3CC[C@]12C`, the outcome in the experiment on Pichia kudriavzevii [8] and in the experiment with Pichia kudriavzevii [9] was inactive.
For `CN1CCN(CCCN2c3ccccc3Sc3ccc(C(F)(F)F)cc32)CC1`, in experiment [10], the outcome was inactive.
